{"data": "Experimental data pooled from the literature", "target": "Adenosine receptor A1 (ADORA1, Homo sapiens, UniProt P30542)", "One construct used (P30542 1-326)": "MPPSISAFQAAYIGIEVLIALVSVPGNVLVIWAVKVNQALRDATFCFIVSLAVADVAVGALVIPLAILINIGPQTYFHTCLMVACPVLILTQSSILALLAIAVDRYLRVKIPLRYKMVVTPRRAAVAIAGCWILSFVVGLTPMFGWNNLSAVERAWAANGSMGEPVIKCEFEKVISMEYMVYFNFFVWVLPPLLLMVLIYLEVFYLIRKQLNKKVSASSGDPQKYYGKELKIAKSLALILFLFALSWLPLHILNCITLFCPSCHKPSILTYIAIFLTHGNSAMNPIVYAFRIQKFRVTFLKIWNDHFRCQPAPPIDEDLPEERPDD", "note": "Each line is one published result; the experiments were not run side by side."}
{"SMILES": "CCCCCCN1CCCn2c1nc1c2c(=O)n(C)c(=O)n1C", "test": "ligand displacement, radioligand", "conditions": "cell membranes", "endpoint": "Ki", "result": "3.8 µM"}
{"SMILES": "C#CCNc1nc(Cl)nc2c1ncn2[C@H]1[C@H](O)[C@H](O)[C@]2(C(=O)NC)C[C@H]12", "test": "ligand displacement, radioligand", "conditions": "cell membranes", "endpoint": "Ki", "result": "0.4 µM"}
{"SMILES": "OC[C@@]12C[C@@H]1[C@@H](n1cnc3c(NC(C4CCCC4)C4CCCC4)nc(Cl)nc31)[C@H](O)[C@@H]2O", "test": "ligand displacement, radioligand", "endpoint": "Ki", "result": "0.436 µM"}
{"SMILES": "C=CN1CCCn2c1nc1c2c(=O)n(C)c(=O)n1C", "test": "ligand displacement, radioligand", "conditions": "cell membranes", "endpoint": "Ki", "result": "> 10 µM"}
{"SMILES": "COc1cccc(Cn2c(=O)n(CC3CC3)c(=O)c3c2nc2cc(OC)ccn23)c1", "test": "ligand displacement, radioligand", "conditions": "cell membranes", "endpoint": "Ki", "result": "0.209 µM"}
{"SMILES": "CNC(=O)[C@@]12C[C@@H]1[C@@H](n1cnc3c(NCc4cccc(C#CCCCc5cn(-c6ccc(F)c(N)c6)nn5)c4)nc(Cl)nc31)[C@H](O)[C@@H]2O", "test": "ligand displacement, radioligand", "conditions": "cell membranes", "endpoint": "Ki", "result": "0.64 µM"}
{"SMILES": "CNC(=O)[C@@]12C[C@@H]1[C@@H](n1cnc3c(NCCc4ccc(O)c(OC)c4)nc(C#Cc4ccc(Cl)s4)nc31)[C@H](O)[C@@H]2O", "test": "cell-free assay, radioligand", "endpoint": "Ki", "result": "0.043 µM"}
{"SMILES": "O[C@@H]1[C@H](O)CO[C@H]1n1cnc2c(NCc3cccc(I)c3)ncnc21", "test": "ligand displacement, radioligand", "conditions": "cell membranes", "endpoint": "Ki", "result": "2.08 µM"}
{"SMILES": "CCCC[C@H](NC(=O)[C@H](C)c1c(C)[nH]c2ccc(O)cc12)c1ncc(-c2cc3ccccc3nc2OC)[nH]1", "test": "cell-free assay", "endpoint": "IC50", "result": "2.73 µM"}
{"SMILES": "CCNC(=O)C1OC(n2cnc3c(N)nc(NN=CC4CCC=CO4)nc32)C(O)C1O (centres unmarked)", "test": "ligand displacement, radioligand", "conditions": "cell membranes", "endpoint": "Ki", "result": "0.0764 µM"}
{"SMILES": "O[C@@H]1[C@H](O)CO[C@H]1n1cnc2c(NCc3cccc(Br)c3)ncnc21", "test": "ligand displacement, radioligand", "conditions": "cell membranes", "endpoint": "Ki", "result": "3.3 µM"}
{"SMILES": "C#CCCCCC(=O)NCCNC(=O)COc1ccc(-c2nc3c([nH]2)c(=O)n(CCC)c(=O)n3CCC)cc1", "test": "ligand displacement, radioligand", "conditions": "cell membranes", "endpoint": "Ki", "result": "0.107 µM"}
{"SMILES": "COCCN(CCOC)C(=O)[C@@]12C[C@@H]1[C@@H](n1cnc3c(N)nc(Cl)nc31)[C@H](O)[C@@H]2O", "test": "ligand displacement, radioligand", "endpoint": "Ki", "result": "0.998 µM"}
{"SMILES": "CNC(=O)[C@@]12C[C@@H]1[C@@H](n1cnc3c(NCc4cn(-c5ccc(C(=O)NCCCF)cc5)nn4)nc(Cl)nc31)[C@H](O)[C@@H]2O", "test": "ligand displacement, radioligand", "conditions": "cell membranes", "endpoint": "Ki", "result": "1.38 µM"}
